Experimental findings from ChEMBL document CHEMBL1144725, “Seco-terpenoids and other constituents from Elateriospermum tapos” (J Nat Prod, 2008) are described below.

The subject of one assay is Cancer cell lines. Description: Cytotoxicity against human breast cancer cells at 10 ug/mL. It is filed as functional, cell-based.
In assay [1] the test system is NCI-H187. Description: Cytotoxicity against human NCI-H187 cells at 10 ug/mL. It is filed as functional, cell-based.
Assay [2] concerns Mycobacterium tuberculosis. The experiment in a line: Antimycobacterial activity against Mycobacterium tuberculosis H37Ra by microplate alamar blue assay. In kind it is functional. The essentials: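 Microplate Alamar Blue assay against Mycobacterium tuberculosis H37Ra, with isoniazid and kanamycin sulfate as reference drugs.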
(Alamar Blue is a resazurin reagent that responds to reducing activity.)

For a further assay, the system named is KB. The experiment in a line: Cytotoxicity against human KB cells. In kind it is functional, cell-based.
Assay [3] relates to NCI-H187. The experiment in a line: Cytotoxicity against human NCI-H187 cells. It is filed as functional, cell-based.
The nature of assay [4]: Cytotoxicity against human breast cancer cells. As to conditions: Cancer cell lines. In kind it is functional, cell-based.

Molecules are shown by their SMILES. Values after ≈ are worked out from the molar mass of the structure shown. Active and inactive are the calls of the source.

For `C=C[C@@]1(C)C(=O)C=C2C(=CC[C@@H]3C(C)(C)[C@H](O)C(=O)C[C@@]23C)[C@H]1O`, the outcome with Cancer cell lines and with NCI-H187 [1] was inactive.
As to `COC(=O)C(C)(C)C1CC[C@@]2(C)C3=CC[C@@]4(C(=O)O)CCC(C)(C)CC4[C@]3(C)CCC2[C@@]1(C)CC(=O)O` (stereo partly specified), the result in the assay with Cancer cell lines and in the assay on NCI-H187 [1] was inactive.
For the molecule `COc1cc(O)c2c(=O)cc(-c3ccc(O)c(-c4c(O)cc(O)c5c(=O)cc(-c6ccc(O)cc6)oc45)c3)oc2c1`, the outcome in the assay on Cancer cell lines and in the assay on NCI-H187 [1] was inactive.
Turning to `CC(=O)O[C@H]1CC[C@]2(C)[C@H]3CC[C@]4(C)C(=CC[C@@]5(C(=O)O)CCC(C)(C)C[C@H]54)[C@]3(C)CC[C@H]2C1(C)C`, the outcome with Cancer cell lines and in the assay on NCI-H187 [1] was inactive.
As to `CC1(C)CC[C@]2(C(=O)O)CC=C3[C@]4(C)CC[C@H]5C(C)(C)[C@@H](O)CC[C@]5(C)[C@H]4CC[C@@]3(C)[C@@H]2C1`, the result in the assay on Cancer cell lines and with NCI-H187 [1] was inactive.
Turning to `C=C[C@]1(C)C=C2CC[C@@H]3C(C)(C)[C@H](O)C(=O)C[C@@]3(C)[C@@H]2C[C@@H]1O`, the result in the assay on Cancer cell lines and with NCI-H187 [1] was inactive.
`COc1ccc(-c2cc(=O)c3c(O)cc(O)c(-c4cc(-c5cc(=O)c6c(O)cc(OC)cc6o5)ccc4O)c3o2)cc1`: the result with Cancer cell lines and in the assay on NCI-H187 [1] was inactive.
Take `O=c1cc(-c2ccc(O)c(-c3c(O)cc(O)c4c(=O)cc(-c5ccc(O)cc5)oc34)c2)oc2cc(O)cc(O)c12`: the result in the assay on Cancer cell lines and in the assay with NCI-H187 [1] was inactive.
Turning to `CC1(C)[C@H](O)[C@@H](O)C[C@]2(C)[C@@H]1CC[C@]13C=C[C@](C)(C1)C(=O)C[C@H]32`, the outcome with Cancer cell lines and in the assay with NCI-H187 [1] was inactive.
As to `COc1cc(O)c2c(=O)cc(-c3ccc(OC)c(-c4c(O)cc(O)c5c(=O)cc(-c6ccc(O)cc6)oc45)c3)oc2c1`, the outcome in the assay on Cancer cell lines and in the assay with NCI-H187 [1] was inactive.
`C=C(C)[C@H]1CC[C@]2(C)[C@H]3CC[C@@H]4[C@@]5(C)CC[C@H](O)C(C)(C)[C@@H]5CC[C@@]4(C)[C@]3(C)CC[C@@H]12`: the outcome in the assay with Cancer cell lines and with NCI-H187 [1] was inactive.
By MIC is commonly meant the smallest concentration in the dilution series that meets the test's criterion for growth inhibition. As to `NC[C@H]1O[C@H](O[C@H]2[C@H](O)[C@@H](O[C@H]3O[C@H](CO)[C@@H](O)[C@H](N)[C@H]3O)[C@H](N)C[C@@H]2N)[C@H](O)[C@@H](O)[C@@H]1O.O=S(=O)(O)O` [KANAMYCIN SULFATE], the MIC in assay [2] is 1.25 µg/mL.
Regarding `C=C(C)[C@@H]1CC[C@]2(C)CC[C@]3(C)[C@H](CC[C@@H]4[C@@]5(C)CC[C@H](OC(C)=O)C(C)(C)[C@@H]5CC[C@]43C)[C@@H]12`, the outcome in the assay on Cancer cell lines and with NCI-H187 [1] was inactive.
With `NNC(=O)c1ccncc1` [ISONIAZID], inhibition of growth in assay [2] (MIC) required 0.05 µg/mL (≈ 0.365 µM).
What is called IC50 is the midpoint of a concentration-inhibition curve. A low value points to higher potency. Turning to `Cc1c2ccncc2c(C)c2c1[nH]c1ccccc12` [ELLIPTECINE], the values for the IC50 (in the assay on KB; in the assay on NCI-H187 [3]; in assay [4]) were 0.41 µg/mL (≈ 1.66 µM), 0.52 µg/mL (≈ 2.11 µM) and 0.13 µg/mL (≈ 0.528 µM), respectively.
As for `C=C(C)[C@@H]1CC[C@]2(C)CC[C@]3(C)[C@H](CC[C@@H]4[C@@]5(C)CC[C@H](O)C(C)(C)[C@@H]5CC[C@]43C)[C@@H]12`, the result in the assay on Cancer cell lines and with NCI-H187 [1] was inactive.
As to `COC(=O)C[C@@]1(C)C(C(C)(C)C(=O)OC)CC[C@@]2(C)C3=CC[C@@]4(C(=O)O)CCC(C)(C)CC4[C@]3(C)CCC12` (stereo partly specified), in assay [2], the MIC was 3.13 µg/mL (≈ 5.9 µM). Also, the IC50 with NCI-H187 [3] amounted to 4.65 µg/mL (≈ 8.76 µM); in assay [4], 7.08 µg/mL (≈ 13.3 µM).
Regarding `C=Cc1c(C)c(O)cc2c1CCC(C(C)(C)C(=O)O)[C@@]2(C)CC(=O)O` (stereo partly specified), the outcome in the assay on Cancer cell lines and in the assay with NCI-H187 [1] was inactive.
